Activity calls are given as the source filed them. The rule behind the calls is not given here.
What was measured:
Cortical neurone [1] = experiment: Cytotoxicity against rat cortical motor neurons assessed as reduction of cell viability at 1 uM incubated for 48 hrs by MTT assay; format: cell-based
Method in brief: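 Rat cortical motor neurons in neurobasal medium with 2% B-27 on poly-D-lysine, grown 8−10 days to a dense network, then exposed to compound for 48 h. Viability read by MTT (0.3 mg/mL final, 30 min, 37 °C, dark), formazan dissolved in DMSO, absorbance 540 nm, expressed as % of untreated cells.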

SH-SY5Y [2] = experiment: Neuroprotective activity in human SH-SY5Y cells assessed as reversal of okadaic acid-induced cytotoxicity at 0.1 uM preincubated for 24 hrs followed by […] by MTT assay; format: functional
SH-SY5Y [3] = experiment: Cytotoxicity against human SH-SY5Y cells assessed as reduction of cell viability at <10 uM incubated for 48 hrs by MTT assay; format: cell-based
Method in brief: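 SH-SY5Y cells exposed to compounds for 48 h; viability read by MTT reduction (final 0.3 mg/mL, 2 h at 37 °C in the dark), formazan dissolved in DMSO, absorbance at 540 nm, expressed as % of untreated cells.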

[4] = system: Voltage-gated calcium channel; experiment: Inhibition of VGCC in human SHSY-5Y cells assessed as reduction of K+-evoked cytosolic ca2+ at 1 uM incubated for 10 mins prior to KCl addition by Fluo-4-AM probe-based fluorescence analysis; format: cell-based
Method in brief: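 SH-SY5Y cells at confluence (48 h after seeding) loaded with 10 μM Fluo-4/AM plus 0.2% pluronic in Krebs–HEPES (pH 7.4) for 45 min at 37 °C, then washed. Compound at 1 μM for 10 min, then KCl 70 mM. Ex 485/em 520 nm; signal normalized to Fmax (Triton X-100) minus Fmin (MnCl2). At least six experiments versus K+ response without compound.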

Homo sapiens [5] = species on record: Homo sapiens; experiment: (§1) Suppression of okadaic acid-induced inhibition of PP1/PP2A in human SHSY-5Y cells at 0.1 uM using pNPP as substrate assessed as remaining total phosphatase activity incubated for 30 mins by colorimetric assay (reference value: 68 +/- 2%); format: cell-based
Method in brief: (§2)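 SH-SY5Y cells treated with compound at 0.1 μM plus okadaic acid 15 nM (24 h preincubation, then coincubation). Medium removed; assay buffer with pNPP (10 mM) added, 30 min at 37 °C in the dark, absorbance at 405 nm. For Ser/Thr activity, 1 mM orthovanadate added to the buffer. Expressed as % of untreated cells; at least four experiments.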

Homo sapiens [6] = species on record: Homo sapiens; experiment: as §1, with “Ser/Thr” for “total”, “mins in presence of tyrosine phosphatase inhibitor sodium orthovanadate” for “mins”, “61” for “68”, “3%)” for “2%)”; format: cell-based; method in brief: as §2
Bos taurus [7] = species on record: Bos taurus; experiment: Inhibition of VGCC in bovine chromaffin cells assessed as reduction in depolarization-evoked Ca2+ current at 1 uM at -80 mV holding potential using 50 millisec depolarization pulses every 20 secs by patch clamp method; format: cell-based
[8] = system: Voltage-gated calcium channel; experiment: Inhibition of VGCC in human SHSY-5Y cells assessed as reduction of K+-evoked cytosolic ca2+ at 3 uM incubated for 10 mins prior to KCl addition by Fluo-4-AM probe-based fluorescence analysis; format: cell-based
Method in brief: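 SH-SY5Y cells grown to confluence over 48 h, then loaded with 10 μM Fluo-4/AM and 0.2% pluronic acid in Krebs–HEPES (pH 7.4) for 45 min at 37 °C and washed. Compound added 10 min before depolarisation with KCl 70 mM. Fluorescence read at ex 485/em 520 nm and normalised to Fmax (Triton X-100) and Fmin (MnCl2). Inhibition taken against the K+ response without compound; ≥6 experiments.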

Cortical neurone [9] = experiment: Neuroprotective activity in rat cortical motor neurons assessed as reversal of veratridine-induced cytotoxicity at 0.1 uM incubated for 24 hrs followed by coincubation with veratridine for 24 hrs by MTT assay; format: functional
Bos taurus [10] = species on record: Bos taurus; experiment: Inhibition of VGCC in bovine chromaffin cells assessed as potentiation of compound-induced of reduction in depolarization-evoked Ca2+ current at 1 uM at -80 mV holding potential using 50 millisec depolarization pulses every 20 secs in presence of L-type VGCC blocker nifedipine by patch clamp method; format: cell-based
Bos taurus [11] = species on record: Bos taurus; experiment: Inhibition of VGCC in bovine chromaffin cells assessed as reduction in depolarization-evoked Ca2+ current at 1 uM at -80 mV holding potential using 50 millisec depolarization pulses every 20 secs in presence of […] N and P/Q type VGCC blocker omega-conotoxin MV2C by patch clamp method; format: cell-based
Hippocampal neurone = experiment: (§3) Neuroprotective activity in Sprague-Dawley rat hippocampal cells assessed as reversal of glutamate-induced cytotoxicity at 10 uM incubated for 4 hrs by MTT assay; format: functional
Method in brief: (§4)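 Hippocampal slices from 2-month-old Sprague–Dawley rats stabilized 45 min at 34 °C, then coincubated 4 h with compound and glutamate 1 mM. Viability by MTT (0.3 mg/mL, 30 min), absorbance at 540 nm. Reported as % protection relative to glutamate-only slices; at least four tissue batches in quadruplicate.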

[12] = as §3; format: functional, Hippocampal neurone; method in brief: as §4

Compound	Activity (Cortical neurone [1])	Activity (SH-SY5Y [2])	Activity (SH-SY5Y [3])	inhibition (INH) [4]	Activity (Homo sapiens [5])	Activity (Homo sapiens [6])	inhibition (Bos taurus [7])	inhibition (INH) [8]	Activity (Cortical neurone [9])	inhibition (Bos taurus [10])	inhibition (Bos taurus [11])	Activity (Hippocampal neurone)	Activity [12]
c1ccc2c(CN3CCCCC3)c[nH]c2c1	Toxic	47%	Non-Toxic	30%	76%	79%	–	–	–	–	–	–	–
CN(C)Cc1cn(CCCCN2CCCCC2)c2ccc(Br)cc12	–	31%	Non-Toxic	14%	73%	68%	–	–	–	–	–	–	–
Cc1ccc2[nH]cc(CN(C)C)c2c1	–	59%	Non-Toxic	10%	79%	77%	–	–	–	–	–	–	–
Cc1ccc2[nH]cc(CN3CCCCC3)c2c1	–	38%	Non-Toxic	16%	71%	69%	–	–	–	–	–	–	–
Cc1ccc2c(c1)c(CN(C)C)cn2CCCCN1CCCCC1	–	37%	Non-Toxic	16%	74%	68%	–	–	–	–	–	–	–
CCCCn1cc(CN2CCCCC2)c2cc(Br)ccc21	–	71%	Non-Toxic	63%	78%	79%	Active	–	–	–	–	–	–
COC(=O)C1=C(C)NC(C)=C(C(=O)OC)C1c1ccccc1[N+](=O)[O-] [NIFEDIPINE]	–	–	–	–	–	–	–	73%	–	–	–	–	–
COc1ccc2[nH]cc(CCNC(C)=O)c2c1 [MELATONIN]	–	43%	–	–	–	–	–	–	–	–	–	–	–
Brc1ccc2c(c1)c(CN1CCCCC1)cn2Cc1ccccc1	–	54%	Non-Toxic	45%	79%	70%	Active	–	–	–	–	–	–
ClCCCCn1cc(CN2CCCCC2)c2cc(Br)ccc21	–	48%	Non-Toxic	57%	68%	62%	–	–	–	–	–	–	–
Brc1ccc2c(c1)c(CN1CCCCC1)cn2CCCCN1CCCCC1	Toxic	61%	Non-Toxic	19%	73%	70%	–	–	0%	–	–	–	–
C#CCn1cc(CN2CCCCC2)c2cc(Br)ccc21	–	47%	Non-Toxic	42%	77%	72%	–	–	–	–	–	–	–
Cc1ccc2c(c1)c(CN1CCCCC1)cn2Cc1ccccc1	–	56%	Non-Toxic	22%	77%	78%	40%	–	–	Active	Active	–	–
CC12CC3CC(C)(C1)CC(N)(C3)C2	–	–	–	–	77%	78%	–	–	–	–	–	–	–
Cc1ccc2c(c1)c(CN1CCCCC1)cn2CCCCN1CCCCC1	–	26%	Non-Toxic	4%	72%	70%	–	–	–	–	–	–	–
C#CCn1cc(CN(C)C)c2cc(Br)ccc21	–	12%	Non-Toxic	10%	70%	64%	–	–	–	–	–	–	–
CCCCn1cc(CN2CCCCC2)c2cc(C)ccc21	–	46%	Non-Toxic	21%	69%	66%	Active	–	–	–	–	–	–
Cc1ccc2c(c1)c(CN1CCCCC1)cn2CCCCCl	–	56%	Non-Toxic	35%	71%	62%	–	–	–	–	–	Active	–
CN(C)Cc1cn(Cc2ccccc2)c2ccc(Br)cc12	–	56%	Non-Toxic	38%	81%	78%	–	–	–	–	–	–	–
CCCCn1cc(CN(C)C)c2cc(Br)ccc21	–	66%	Non-Toxic	14%	81%	76%	–	–	–	–	–	–	40%
Cc1ccc2c(c1)c(CN(C)C)cn2Cc1ccccc1	–	44%	Non-Toxic	18%	73%	66%	–	–	–	–	–	–	–
C#CCn1cc(CN(C)C)c2cc(C)ccc21	–	12%	Non-Toxic	14%	80%	74%	–	–	–	–	–	–	–
C#CCn1cc(CN2CCCCC2)c2cc(C)ccc21	–	42%	Non-Toxic	25%	71%	66%	–	–	–	–	–	–	–
Brc1ccc2[nH]cc(CN3CCCCC3)c2c1	–	60%	Non-Toxic	7%	74%	67%	–	–	–	–	–	–	–
CN(C)Cc1c[nH]c2ccccc12 [GRAMINE]	–	45%	–	25%	80%	76%	Active	–	–	–	–	–	–
CCOC(=O)CCCn1cc(CN2CCCCC2)c2cc(Br)ccc21	–	43%	Non-Toxic	16%	73%	71%	–	–	–	–	–	–	–
CN(C)Cc1c[nH]c2ccc(Br)cc12 [BROMOGRAMINE]	–	47%	Non-Toxic	3%	80%	76%	–	–	–	–	–	–	40%
CCOC(=O)CCCn1cc(CN(C)C)c2cc(Br)ccc21	–	58%	Non-Toxic	13%	76%	66%	–	–	–	–	–	Active	–
